CHOP inhibitor: CHOP inhibition in unfolded protein response; CHO-K1 CHOP-promoter luciferase, tunicamycin-induced, 15-18 h; inhibition, % at 10 µM; 220,000 compounds, 3.8% hits; AID 2732;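 active means compounds that reduced the stress-induced luciferase reporter signal by more than about 70% of percent inhibition, limit read from the data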;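 further: 0% = tunicamycin plus vehicle and 100% = wells without tunicamycin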
PKD1 kinase inh: inhibitors of human PKD1 kinase. Q15139. inhibition, % (no concentration beside the values). 200,000 compounds, 0.056% hits. PKD1 kinase fluorescence polarization assay
Arbovirus anti: antivirals against arbovirus infection. arbovirus infection cell-based antiviral screen. inhibition, % at 10 µM. 200,000 compounds, 0.37% hits; in the data active means inhibition above about 30%
L major viab: inhibitors of Leishmania major promastigote growth. Leishmania major promastigotes, resazurin fluorescence viability. AID 1063. inhibition, % at 10 µM. 200,000 compounds, 9% hits;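 further: promastigotes grown with compound for 44 hours at 28 °C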
Rad51 HR inh: blocks human Rad51 in homologous recombination. inhibition, % at 10 µM. 200,000 compounds, 0.085% hits. Q06609. AID 1385. hRad51 DNA strand exchange, fluorescence dequenching;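 active means inhibition above 40% at the single screening dose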;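 further: 0% = DMSO control wells and 100% = blanks with heterologous ssDNA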
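System: hRad51 filaments on single-stranded DNA; reagent: Fluorescein- and BHQ1-tagged 47-mer duplex; compound dosing: one concentration, 10 µM final; timing: filaments 15 min 37 °C, then compound 30 min; measured by: fluorescein emission 520 nm, excitation 485 nm; benchmarks: per-plate controls and blanks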
Wee1 stabilizer: blocks degradation of human Wee1 kinase; P30291; HeLa Luc-Wee1K328M stability, luciferase luminescence; 100% = proteasome inhibitor MG132 effect; reporter increase, % at 5 µM; 220,000 compounds, 1.2% hits;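 active means activation above the mean of all tested compounds plus 3 SD, set per screening run, cut at about 8.8% in these data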;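 further: cells exposed to compound for 20 h before luminescence read; 0% = DMSO alone and 100% = MG132 at 30 µM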
Numbers without * were called inactive; nt = no result shown. Most compounds without a hit are left out; they make up all but 12% or so of the library. Unless noted, no stated cut-off is given here; in the data, active means inhibition above about 50%; inactive means the rest.

SMILES | CHOP inhibitor | PKD1 kinase inh | Arbovirus anti | L major viab | Rad51 HR inh | Wee1 stabilizer
CC(=O)c1c(C)[nH]c(C(=O)Nc2ccc(C)c(S(=O)(=O)N(C)C)c2)c1C | -21 | 1 | 5 | -8 | 0 | -1
COc1ccc2nc(NC(=O)c3cccc(-c4cc5ccccc5oc4=O)c3)sc2c1 | 105* | 5 | -2 | -8 | -8 | 8
COc1ccccc1NC(=S)N(Cc1ccco1)Cc1cc2cc(C)ccc2[nH]c1=O | 19 | -13 | 2 | 23 | nt | 1
O=C(CSc1nnc(-c2cccs2)n1-c1ccccc1)N1CCCc2ccccc21 | 31 | 3 | 6 | 31 | 2 | -1
N=C1S/C(=C\c2ccco2)C(=O)N1c1ccc2c(c1)OCO2 | 16 | -8 | -11 | 6 | 12 | 1
Cc1ccc(CN2C3=NCCN3c3ccccc32)cc1 | -16 | -3 | 1 | 18 | 15 | 4
COCc1cc(S(=O)c2ccc(Cl)cc2)nc(C)n1 (stereo unspecified) | 1 | -2 | -26 | 99* | 9 | 3
O=C(N/N=C/c1ccccn1)c1cccc([N+](=O)[O-])c1 | 13 | 0 | -6 | 77* | -4 | -1
COc1ccc(-c2nc(-c3ccccn3)no2)cc1 | 101* | -3 | -24 | 0 | -1 | -5
CCOc1ccccc1-n1c(SCC(=O)N2CCCc3ccccc32)nnc1-c1cccnc1 | 10 | -16 | -5 | 53* | nt | 0
CSc1nc(N2CCOCC2)c2c(c1C#N)CCCCC2 | 73* | -2 | 3 | -5 | -6 | 0
CCOC(=O)c1c(NC(=O)C2CCCN(S(=O)(=O)c3ccccc3)C2)sc2c1CCCC2 (stereo unspecified) | -19 | -6 | -6 | 81* | 1 | 0
O=C(Oc1coc(CSc2ncccn2)cc1=O)c1ccccc1[N+](=O)[O-] | 14 | -3 | 9 | -8 | -3 | 0
Nn1c(SC/C=C/c2ccccc2)nnc1-c1cccnc1 | 11 | -6 | -6 | 0 | 10 | -2
CS(=O)(=O)c1ccc2nc(NC(=O)C3=NN(c4ccccc4)C(=O)CC3)sc2c1 | 17 | nt | nt | nt | 16 | -2
Clc1ccc(C2CC(c3ccccc3)Nc3ncnn32)cc1 (stereo unspecified) | 35 | 6 | -20 | -6 | -9 | -3
CCOc1cc(-c2cn(S(=O)(=O)c3cccc4nsnc34)nc2N)cc(OCC)c1OCC | 57 | -4 | -2 | 15 | -9 | -1
O=C(Nc1nc(-c2ccccn2)cs1)c1ccc(Cl)s1 | nt | -8 | -20 | 100* | -10 | 10.0*
CCOC(=O)c1c(NC(=O)Nc2ccc(Cl)cc2)sc(C)c1C | 29 | 0 | 9 | -2 | 3 | -1
Cc1ccc(C(=O)N/N=C\c2ccccc2[N+](=O)[O-])cn1 | -14 | -4 | 1 | -5 | 14 | 11*
COc1ccc(/C=C/CN2CCCC(CO)(Cc3cccc(Cl)c3)C2)cc1 (stereo unspecified) | 57 | 1 | -36 | 97* | -7 | 3
O=C(Nc1nc(-c2ccccn2)cs1)c1cc2ccccc2o1 | -20 | -2 | -24 | 100* | 5 | -2
COc1ccc(Nc2nc(C(C)(C)C)nc3c2nnn3Cc2ccccc2Cl)cc1OC | nt | -7 | nt | 23 | -6 | 1
CC(C)(O)C#Cc1ccc(CN2CCCC(CO)(Cc3cccc(Cl)c3)C2)cc1 (stereo unspecified) | 54 | -2 | -29 | 97* | -10 | -2
CC1=NN(c2nc(-c3ccc(C)cc3)cs2)C(=O)C1N=Nc1cccc(O)c1 (stereo unspecified) | 65 | -5 | 22 | 39 | -7 | 3
SMILES | CHOP inhibitor | PKD1 kinase inh | Arbovirus anti | L major viab | Rad51 HR inh | Wee1 stabilizer
Cc1ccccc1CC1(CO)CCCN(Cc2ccc(C#CC(C)(C)O)cc2)C1 (stereo unspecified) | 36 | -6 | -16 | 85* | 4 | -1
O=C(Nc1ccc([N+](=O)[O-])cc1)C(=O)Nc1cccc(C(=O)O)c1 | 102* | nt | nt | nt | 3 | -3
O=C(Nc1nc2c(F)cc(F)cc2s1)c1ccccn1 | 79* | 1 | -22 | 98* | -8 | 3
CSCCC(NS(=O)(=O)c1ccccc1F)C(=O)OCc1ccccc1Cl (stereo unspecified) | 17 | -5 | 10 | 75* | -6 | 1
CC/C(=N/OC(=O)c1cccc(C)c1)C(=O)c1cccs1 | 75* | -2 | 2 | -10 | -9 | 1
Nc1nc(SCn2nnc3ccccc3c2=O)n[nH]1 | -9 | 10 | 12 | -1 | 1 | -3
O=C(Nc1nc2ccc(S(=O)(=O)N3CCOCC3)cc2s1)c1cccs1 | -19 | 0 | -1 | -7 | nt | 10*
COc1ccc2[nH]c(=O)c(CN(C(=O)c3cccnc3)c3ccccc3C)cc2c1 | 25 | nt | nt | nt | nt | 2
CC(C)(C)NC(=O)Cc1ccc(S(=O)(=O)N2CCCC2)s1 | 4 | -2 | 3 | -6 | -3 | 1
COC(=O)c1ccccc1NC(=S)N1CCN(c2ccc(OC)cc2)CC1 | -8 | -9 | 7 | 1 | -1 | 4
O=C(Cn1nc(CNc2ccc(Br)cc2)[n+]2c1CCCCC2)c1ccc([N+](=O)[O-])cc1 | 2 | nt | nt | nt | -3 | 0
C=CCn1c(SCc2cc(=O)n3cc(C)ccc3n2)nnc1-c1cccc(C)c1 | 13 | 5 | 14 | 52* | 3 | 3
CC(=O)Nc1cccc(N=NN2CCCCC2)c1 | 0 | -5 | -5 | -7 | -9 | -4
Clc1ccc(-n2c(SC/C=C/c3ccccc3)nnc2-c2cccnc2)cc1 | 56 | -7 | -35 | 74* | 3 | 3
CCOc1ccc(S(=O)(=O)n2cc(-c3ccccc3)c(N)n2)cc1 | 14 | -4 | 0 | -5 | -4 | 0
CCOc1cc(/C=N/Nc2cccc(C(=O)O)c2)ccc1OC(=O)c1ccccc1 | 92* | -4 | -4 | 3 | 14 | -1
COc1ccc(OC)c(S(=O)(=O)N2c3ccccc3CC2C)c1 (stereo unspecified) | 8 | -9 | 3 | 100* | 4 | 2
C=CCOC(=O)/C=C/C(=O)NC(N)=O | -39 | nt | nt | nt | 3 | 2
CCOC(=O)n1c(=O)n(Cc2ccccc2Cl)c2ccccc21 | 19 | -8 | 2 | -3 | -7 | -2
O=C(N/N=C/c1ccccn1)NC12CC3CC(CC(C3)C1)C2 | -27 | nt | nt | nt | nt | 10.0*
Cc1ccc2nc(C)cc(C(=O)N3CCCC(CO)(Cc4ccccc4C)C3)c2c1 (stereo unspecified) | 14 | -4 | 5 | 61* | -3 | -2
NC(=O)c1ccc(OCC(F)(F)C(F)(F)C(F)(F)C(F)(F)C(F)(F)C(F)F)cc1 | 61 | -3 | 7 | -4 | -2 | -2
N#C/C(=C\c1ccccc1[N+](=O)[O-])C(=O)NC1CCCCC1 | -48 | 1 | 9 | 100* | -17 | 1
